Data: ChEMBL document CHEMBL4000155, “Synthesis and Antileukemic Activities of Piperlongumine and HDAC Inhibitor Hybrids against Acute Myeloid Leukemia Cells” (J Med Chem, 2016)
Activity calls are given as the source filed them. The rule behind the calls is not given here.

Assays:
U-937 [1] = assay: Induction of apoptosis in p53 null human U937 cells at 2 uM after 24 hrs by annexin V-FITC/PI staining based flow cytometry; format: functional
Method in brief: (§1)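 Human U937 AML cells (p53 null) in RPMI 1640 with 10% FBS, 2 mM L-glutamine, penicillin/streptomycin, 37 °C, 5% CO2. Exposed 24 h to compound alone or with SAHA; vehicle DMSO < 0.1% v/v. Annexin V-FITC/PI staining and flow cytometry, reported as % Annexin V+ cells. Three independent experiments in triplicate; one representative shown. EC50 taken as concentration giving 50% Annexin V+ cells versus vehicle.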

MCF-10A = assay: Cytotoxicity against human MCF10A cells assessed as decrease in cell viability at 0.5 to 5 uM after 24 hrs by MTT assay; format: cell-based
Method in brief: (§2)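 MCF-10A (DMEM/F12, 5% horse serum, hydrocortisone, cholera toxin, insulin, EGF) and U937 (RPMI 1640, 10% FBS) were exposed to 0.5–5 μM, alone or PL+SAHA 1:1, for 24 h. MTT 0.05 mg/mL, 3 h at 37 °C, DMSO solubilization, A570. Viability given as mean ± SD of four to six independent experiments. DMSO <0.1% vehicle control.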

U-937 [2] = assay: Cytotoxicity against p53 null human U937 cells assessed as decrease in cell viability at 0.5 to 5 uM after 24 hrs by MTT assay; format: functional, cell-based; method in brief: as §2
Homo sapiens = species: Homo sapiens; conditions: at 1 µM
U-937 [3] = assay: Induction of apoptosis in p53 null human U937 cells at 0.25 to 2 uM after 24 hrs by annexin V-FITC/PI staining based flow cytometry; format: functional, cell-based
Method in brief: (§3)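 Cells treated 24 h, single agents or SAHA+PL at 1:1 (each drug at the stated concentration). Annexin V-FITC/PI kit staining, then flow cytometry, reported as % Annexin V+ cells. Three independent experiments in triplicate, with data from one representative experiment. DMSO <0.1% vehicle control.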

U-937 [4] = assay: Induction of cell death in p53 null human U937 cells at 1 to 4 uM after 24 hrs by annexin V-FITC/PI staining based flow cytometry; format: functional; method in brief: as §1
[5] = Antiproliferative activity against human CMS cells after 72 hrs by MTT assay; format: functional, cell-based
Method in brief: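 AML cell lines grown in RPMI 1640 with 10% FBS (20% for MOLM-13), 2 mM L-glutamine and penicillin/streptomycin at 37 °C, 5% CO2. Ara-C-resistant HL-60 and CMK sublines came from stepwise cytarabine selection and were kept in 600 nM or 300 nM cytarabine respectively. Cells were treated 72 h. MTT 0.05 mg/mL, 3 h at 37 °C, DMSO solubilization, absorbance at 570 nm. IC50 given ± SEM.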

U-937 [6] = assay: Induction of apoptosis in p53 null human U937 cells at 2 uM preincubated with NAC for 3 hrs followed by compound addition measured after 24 hrs by annexin V-FITC/PI staining based flow cytometry; format: functional, cell-based
Method in brief: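 U937 cells preincubated 3 h with 3 mM NAC or vehicle and washed with PBS to remove excess NAC. Then drug alone or with SAHA for 24 h. Apoptosis scored as % Annexin V+ by Annexin V-FITC/PI flow cytometry; vehicle DMSO < 0.1% v/v.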

U-937 [7] = assay: Induction of DNA damage in p53 null human U937 cells at 2 uM after 20 hrs by SYBR gold staining based alkaline comet assay; format: functional, cell-based
Method in brief: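 U937 cells treated 20 h with SAHA and PL alone or combined (16 h for hybrids). Alkaline single-cell gel electrophoresis, SYBR Gold staining, microscopy. Median % DNA in tail from 4 replicate gels ± s.e.m.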

U-937 [8] = assay: Induction of apoptosis in p53 null human U937 cells at 1 uM after 24 hrs by annexin V-FITC/PI staining based flow cytometry; format: functional; method in brief: as §3
U-937 [9] = assay: Induction of apoptosis in p53 null human U937 cells at 0.25 uM after 24 hrs by annexin V-FITC/PI staining based flow cytometry; format: functional; method in brief: as §3
U-937 [10] = assay: Induction of apoptosis in p53 null human U937 cells at 0.5 uM after 24 hrs by annexin V-FITC/PI staining based flow cytometry; format: functional; method in brief: as §3
AML [11] = assay: Induction of apoptosis in patient derived AML-91 cells after 24 hrs by annexin V-FITC/PI staining based flow cytometry; format: functional, cell-based; conditions: Homo sapiens
Method in brief: (§4)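 Primary AML samples purified by Ficoll-Hypaque density centrifugation and cultured in RPMI 1640 with 20% FBS, ITS and 20% 5637 bladder cancer cell supernatant as a GM-CSF source. Treated 24 h, then Annexin V-FITC/PI flow cytometry as % Annexin V+. Single experiment in triplicate.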

AML [12] = assay: Induction of apoptosis in patient derived AML-92 cells after 24 hrs by annexin V-FITC/PI staining based flow cytometry; format: functional, cell-based; conditions: Homo sapiens; method in brief: as §4
AML [13] = assay: Induction of apoptosis in patient derived AML cells assessed as PARP-1 cleavage at 0.25 to 2 uM after 24 hrs by Western blot analysis; format: functional, cell-based; conditions: Homo sapiens
Method in brief: (§5)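 Primary AML patient cells, Ficoll-Hypaque purified and grown in RPMI 1640/20% FBS with ITS and 5637 supernatant. Exposed 24 h; whole-cell lysates prepared with protease/phosphatase inhibitors, run on SDS-PAGE, blotted to PVDF and probed for PARP and cleaved caspase-3.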

AML [14] = assay: Induction of apoptosis in patient derived AML cells assessed as caspase 3 cleavage at 0.25 to 2 uM after 24 hrs by Western blot analysis; format: functional, cell-based; conditions: Homo sapiens; method in brief: as §5
U-937 [15] = assay: Induction of apoptosis in p53 null human U937 cells assessed as PARP-1 cleavage at 0.25 to 0.5 uM after 24 hrs by Western blot analysis; format: functional, cell-based
Method in brief: (§6)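 U937 cells exposed for 24 h. Lysates with protease/phosphatase inhibitors were separated by SDS-PAGE, transferred to PVDF and probed for PARP and cleaved caspase-3, with β-actin as loading control.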

U-937 [16] = assay: Induction of apoptosis in p53 null human U937 cells assessed as caspase 3 cleavage at 0.25 to 0.5 uM after 24 hrs by Western blot analysis; format: functional, cell-based; method in brief: as §6
[17] = Chemical stability of the compound in pH 7.4 phosphate buffer at 50 uM incubated up to 4 hrs in absence of GSH by HPLC analysis; format: physicochemical; conditions: pH 7.4, 4 h
Method in brief: (§7)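 Compound at 50 μM incubated with or without 5 mM GSH in phosphate buffer pH 7.4 at 37 °C for up to 4 h. Mixtures analysed by HPLC with water/0.1% formic acid/10% methanol versus 0.1% formic acid in acetonitrile, 0.5 mL/min, 10–80% B gradient over 18 min.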

[18] = Chemical stability of the compound in pH 7.4 phosphate buffer at 50 uM incubated up to 4 hrs in presence of GSH by HPLC analysis; format: physicochemical; conditions: pH 7.4, 4 h; method in brief: as §7
U-937 [19] = assay: Induction of apoptosis in p53 null human U937 cells at 0.25 to 0.5 uM preincubated with NAC for 3 hrs followed by compound addition measured after 24 hrs by annexin V-FITC/PI staining based flow cytometry; format: functional, cell-based
Method in brief: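 U937 cells preincubated 3 h with 3 mM NAC or vehicle, washed with PBS, then drug-treated 24 h. Annexin V-FITC/PI staining by flow cytometry, reported as % Annexin V+.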

Row | SMILES | Activity (U-937 [1]) | Activity (MCF-10A) | Activity (U-937 [2]) | inhibition (Homo sapiens) | Activity (U-937 [3]) | also measured
1 | COc1cc(C(=O)N2CCC=CC2=O)cc(OC)c1OCCCCCCC(=O)NO | 40% | Non-Toxic | Active | Active |  | 
2 | COc1cc(/C=C/C(=O)N2CCC(C)=CC2=O)cc(OC)c1OCCCCCCC(=O)NO |  |  |  | Active | inactive | 
3 | O=C(CCCCCCC(=O)Nc1ccccc1)NO [VORINOSTAT] | 25% | Non-Toxic |  |  |  | Activity (U-937 [4]): Active; IC50 [5]: 1.02 µM; Activity (U-937 [6]): inactive; Activity (U-937 [7]): inactive
4 | COC(=O)CCCCCCOc1c(OC)cc(/C=C/C(=O)N2CCC=CC2=O)cc1OC |  |  |  | inactive | inactive | 
5 | COc1cc(/C=C/C(=O)N2CCCCC2=O)cc(OC)c1OCCCCCCC(=O)NO |  |  |  | Active | inactive | 
6 | COc1cc(/C=C/C(=O)N2CCC=C(Cl)C2=O)cc(OC)c1OCCCCCCC(=O)NO | 100% | Toxic | Active | Active |  | Activity (U-937 [8]): 88%; Activity (U-937 [9]): 29.9%; Activity (U-937 [10]): 49.2%; Activity (AML [11]): Dose-dependent effect; Activity (AML [12]): Dose-dependent effect; Activity (AML [13]): Active; Activity (AML [14]): Active; Activity (U-937 [15]): Active; Activity (U-937 [16]): Active; Stability [17]: Stable; Stability [18]: Unstable; Activity (U-937 [19]): inactive
7 | COc1cc(C(=O)N2CCC=C(Cl)C2=O)cc(OC)c1OCCCCCCC(=O)NO | 40% | Non-Toxic | Active | Active |  | Stability [18]: Unstable
8 | COC(=O)CCCCCCOc1c(OC)cc(/C=C/C(=O)N2CCC=C(Cl)C2=O)cc1OC |  |  |  | inactive |  | Activity (U-937 [8]): 29.7%
